Hsp70 act – Hsp70 transcriptional activators, primary screen, cell-based, HeLa, Hsp70 promoter luciferase, luminescence, 10 µM | 0.04% of 200,000 active | HeLa Hsp70 promoter luciferase reporter; scaled: vehicle 0, proteasome-inhibitor control 100% | activation, % at 10 µM;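 active = activation above the mean across all tested compounds plus 3 SD, cutoff set per campaign, cut at about 5.5% in these data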;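 note: 100% = MG132 at 30 µM as the positive control and 0% = DMSO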
Mdm2 ligase inh – MDM2-luciferase reporter signal enhancers, primary screen, MDM2 E3 ligase inhibitor project, cell-based, luminescence, 1536-well; 0.11% of 210,000 active; signal enhancement, % at 5 µM; AID 1230, 2008; E3 ubiquitin-protein ligase Mdm2 (Homo sapiens), Q00987; cell-based MDM2 ubiquitination luciferase reporter, 2 h; 0 = plate control, 100 = twice control, blank-subtracted;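 active = signal enhancement of 30% or more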;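 note: luminescence tracks abundance of the self-degrading MDM2-luciferase fusion protein; higher signal means inhibition of MDM2 E3 ligase activity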
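Test system: mammalian cells stably expressing self-ubiquitinating, self-degrading MDM2 E3–luciferase fusion; Amount: 2000 cells in each well; Medium: DMEM; Schedule: 4 h settle plus 2 h compound, 37 °C; Technique: SteadyLite luciferase luminescence after 15 min room-temperature reagent incubation; Benchmarks: plate control and blank wells.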
HSF1 inhib – HSF1 inhibitors in luciferase reporter cells, primary screen, cell-based, NIH3T3, luminescence | NIH3T3-HGL HSE-luciferase, MG132-induced, luminescence 8 h; hits give low values | activity change, negative = inhibition, % at 7.5 µM (by protocol) | 0.77% of 300,000 active | AID 2098, 2009;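 active = more than half of replicate wells show activity change below -50%, luminescence cut by over half; inconclusive = some wells, but at most half, below -50%; inactive = no replicate well below -50%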;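 note: luciferase reports HSF-1 transcriptional activity via heat shock element; 0% = median of DMSO wells and -100% = zero luminescence signal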
Rad51 HR inh – human RAD51 strand exchange inhibitors, primary screen, biochemical, fluorescence; DNA repair protein RAD51 homolog 1 (Homo sapiens), Q06609; hRad51 DNA strand exchange, fluorescence dequenching; inhibition, % at 10 µM; 0.085% of 200,000 active;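 active = inhibition above 40% at the single screening dose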;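 note: 0% = DMSO control wells and 100% = blanks with heterologous ssDNA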
Target sequence (Q06609 whole entry, looked up): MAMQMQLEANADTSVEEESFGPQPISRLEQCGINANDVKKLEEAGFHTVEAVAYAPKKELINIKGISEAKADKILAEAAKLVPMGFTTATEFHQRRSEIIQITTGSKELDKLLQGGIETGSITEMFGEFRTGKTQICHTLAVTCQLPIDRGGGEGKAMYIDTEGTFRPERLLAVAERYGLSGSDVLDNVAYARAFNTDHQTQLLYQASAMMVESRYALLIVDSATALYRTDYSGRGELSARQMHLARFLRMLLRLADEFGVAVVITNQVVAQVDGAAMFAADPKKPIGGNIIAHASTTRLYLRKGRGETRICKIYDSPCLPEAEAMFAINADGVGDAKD
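Test system: preformed human Rad51 ssDNA filaments; also added: Donor/quencher-labelled 47-bp dsDNA substrate; doses: 10 µM final, single point; times: 37 °C 15-min filament assembly, 30-min compound preincubation, 15-min exchange; detection: FRET fluorescence dequenching, excitation 485 nm, emission 520 nm; read-out basis: Fluorescence-based percent inhibition, control- and blank-normalised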
HSF1 activator – HSF-1 activators, primary screen, NIH3T3-HGL cells, MG132 stress, luminescence, single point. NIH3T3-HGL HSF-1 luciferase reporter, 8 h; 100% = twice DMSO control signal. activation, % at 9 µM. 1.7% of 300,000 active. AID 504408, 2011;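 active = mean replicate activation of at least 50% with a set share of replicates each reaching 50%; inconclusive = only one of those two conditions met; inactive = mean below 50% and too few replicates reaching it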;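 note: 0% = median of the neutral control wells and 100% = twice that signal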
HSV augment – enhancers of HSV replication in host cells, fold increase, host cell viability | HSV replication augmentation in cells | 0.005% of 220,000 active | AID 1956, 2009 | maximum fold increase; in the data active = maximum fold increase above about 1.5; inconclusive = no clear call, values can overlap the other calls; tested in PC3 cells
Numbers without * were called inactive; i = inactive; ? = inconclusive; . = no result given. An excerpt weighted towards active compounds, which were near 2.6% of everything screened.

SMILES	Hsp70 act	Mdm2 ligase inh	HSF1 inhib	Rad51 HR inh	HSF1 activator	HSV augment
COc1ccccc1NC(=O)CSc1c2c(nc3ccccc13)CCC2	0	1	13	.	9	i
O=C(CN1CCCC1)Nc1ccc(F)c(Cl)c1	.	.	-8	.	-8	.
N#CC(C#N)=C1NC(N)=C(C#N)C(c2ccccc2)=C1C#N	.	.	1	.	-15	.
CCC1c2ccc(C)n2CCN1C(=O)Nc1ccc(F)cc1 (configuration not stated)	0	-7	10	-16	14	i
CCOC(=O)c1c(NC(=O)C2CCCO2)sc2c1CCC2 (configuration not stated)	0	2	1	-8	-4	i
O/N=C/c1ccc(OCc2ccccc2)c(Br)c1	0	-11	47	-8	66*	i
O=C1CCc2cc(S(=O)(=O)NC(Cc3ccccc3)C(=O)N3CCN(c4ccccn4)CC3)ccc2N1 (configuration not stated)	0	-9	8	19	14	i
CCn1c(CNC(C)=O)nnc1SCC(=O)c1ccc(Br)cc1	0	11	70	-5	82*	i
Cc1ccc(C(=O)O/N=C(\N)c2ccccn2)cc1C	.	.	-74*	.	-78	.
CCn1c(CC(C)C)n[nH]c1=S	0	-3	25	8	59*	i
Cc1ccc(NC(CC(=O)c2ccccc2)c2ccc(F)cc2)cc1 (configuration not stated)	0	11	4	1	1	i
O=C(/C=C/c1ccco1)Nc1nc(-c2ccccn2)cs1	0	-12	-1	-4	11	i
CCOC(=O)c1c(C)[nH]c(C(=O)OCc2ccc(C)cc2)c1C	.	.	11	.	16	.
O=C(O)C1CSC(c2ccc3c(c2)OCO3)N1 (configuration not stated)	.	.	-56*	9	-68	i
O=C(CC1CCCCC1)NCc1ccccn1	0	-1	-90*	-6	-92	i
c1ccc(CSc2ncnc3c2oc2ccccc23)cc1	0	.	3	-3	1	i
C=CCc1cccc(/C=C/c2cc(=O)c3ccccc3[nH]2)c1O	0	-3	25	-1	55*	?
CCOc1cc(C(=S)N2CCOCC2)ccc1OS(=O)(=O)c1ccc(NC(C)=O)cc1	0	-16	-4	2	-4	i
CC(C)(C)[C@@H]1CCC(=O)N(CC[C@H](N=[N+]=[N-])c2ccccc2)CC1	.	.	2	.	17	.
CCOC(=O)c1ccc(N(CCC2CO2)S(=O)(=O)c2ccc(C)cc2)cc1 (configuration not stated)	.	.	-2	.	-2	.
OC1CCN(Cc2cccc(Oc3ccccc3)c2)CC1	0	-1	-51*	-4	-62	i
CCn1c(-c2ccccc2)c(C(=O)CCl)c2ccccc21	0	-14	60	11	98*	i
O=C(COC(=O)/C=C/c1cccc([N+](=O)[O-])c1)NCc1ccco1	0	4	181	-4	200*	i
CCc1ccc(NC(=O)CSc2nc3nc(C)cc(C)n3n2)cc1	.	.	-4	.	-1	.
O=C(O)/C=C\C(=O)Nc1ccccc1C#Cc1ccccc1	0	-8	12	-2	20	i
SMILES	Hsp70 act	Mdm2 ligase inh	HSF1 inhib	Rad51 HR inh	HSF1 activator	HSV augment
Cc1cccc2c1c(N=NC(N)=S)c(O)n2C1OC(CO)C(O)C(O)C1O (configuration not stated)	.	.	-8	.	-4	.
[O-]/[N+](=C\C=C\c1ccccc1)c1ccccc1	.	-17	24	10	62*	i
CCN1CCc2c(sc(NC(=O)c3cc4ccccc4cc3OC)c2C(N)=O)C1	.	.	-51*	.	-64	.
COc1cccc(Cn2c(=O)sc3ccccc3c2=O)c1	0	27	46	-8	81*	i
COc1ccc(S(=O)(=O)N2CCCCCC2)cc1C(=O)OCC(=O)NC(C)(C)C	0	-14	-68*	13	-75	i
CCCc1[nH]nc2c1C(c1cc(OC)ccc1F)C(C#N)=C(N)O2 (configuration not stated)	0	-19	30	-4	74*	i
Cc1c(NC(=O)c2cccc(-c3cc4ccccc4oc3=O)c2)cccc1-c1nc2ncccc2o1	0	-16	5	-4	14	i
CCN(Cc1ccc(O)cc1)CC1CCCN(CCc2cccc(F)c2)C1 (configuration not stated)	.	.	8	.	-5	.
CCOC(=O)c1c(NC(=O)CSc2nc3cc(Cl)ccc3c(=O)n2Cc2ccco2)sc(C(=O)N(C)C)c1C	0	-6	117	4	146*	i
CC(OC(=O)CN1C(=O)c2ccccc2C1=O)C(=O)NC1CCCCC1C (configuration not stated)	.	.	-75*	.	-80	.
COc1ccc(N(CC(=O)N2CCN(C)CC2)S(=O)(=O)c2cc(C)ccc2OC)cc1Cl	.	.	2	.	8	.
COc1cc2cc(C(=O)Nc3ccc4c(c3)OCCO4)[nH]c2cc1OC	.	.	-72*	.	-74	.
Nc1c2c(nn1-c1ccc(F)cc1)CSC2	.	.	-6	.	2	.
Cc1[nH]nc(-c2ccc(O)c(C)c2O)c1-c1cnn(-c2ccccc2)c1	0	-16	29	-3	67*	i
COC(=O)C1=C(C(=O)OC)[C@@H]2N(Cc3ccccc3)c3ccccc3[C@@]23C[C@@H](C(=O)OC)N(C(=O)c2ccc(Br)cc2)C3=N1	.	.	-68*	.	-71	.
Cc1[nH]c2ccccc2c1C(=O)/C=C/c1ccccc1	1	12	39	2	70*	i
Cc1ccc(NC(=O)Cn2ccnc2)cc1C	.	.	2	.	-10	.
COc1ccc2[nH]c3c(N4CC(C)OC(C)C4)ncnc3c2c1 (configuration not stated)	0	35*	4	2	28	i
CC1CC(C)CN(c2ccc([N+](=O)[O-])nc2)C1 (configuration not stated)	0	0	0	.	-2	i

Bioassay records (PubChem BioAssay)
